The text below walks through data of ChEMBL document CHEMBL1123435, “Synthesis of 11H-pyridocarbazoles and derivatives. Comparison of their DNA binding and antitumor activity with those of 6H- and 7H-pyridocarbazoles” (1986).

Experiment [1] deals with L1210. The experiment is described as follows: Inhibitory activity against L1210 cell culture. The class given is functional. The conditions noted are these: Mus musculus, read-out: ED50 (the source's name). Summed up:
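L1210 cells in exponential growth (1 × 10⁵/mL) were held for 24 h at 37 °C in RPMI 1640 with 10% fetal calf serum across a range of drug concentrations. Total cells were counted electronically. Duplicate treated cultures were expressed as a percentage of triplicate untreated controls. ED50 came from linear regression of percent residual cells against concentration on a semilog scale.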

The test system of the next experiment is Calf thymus DNA. The experiment is described as follows: Binding affinity towards calf thymus DNA, at pH 5. The class given is nucleic-acid assay. The conditions noted are these: Bos taurus. Summed up:
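Affinity for sonicated calf thymus DNA determined by ethidium bromide competition by fluorescence. Four cells were run together: buffer, DNA (1.5 μg/mL), and drug at 3 and 6 μg/mL plus DNA. Ethidium bromide (50 μg/mL of buffer) was added in aliquots, and apparent constants were derived from Scatchard plots of competition. Where a ligand fluoresces strongly when bound, direct fluorometric titration was used instead.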

Experiment [2] deals with L1210. The experiment is described as follows: Dose required to inhibit the cloning efficiency to a factor of 0.37 after 24-h exposure to the drug. The conditions noted are these: Mus musculus, L1210, 24 h. The class given is functional. Summed up: (§1)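 Exponentially growing L1210 cells (1 × 10⁵/mL) in RPMI 1640 with 10% fetal calf serum were exposed to the drug for 24 h at 37 °C. They were then diluted to 250 and 500 cells/mL and plated in Noble agar. After 14 days at 37 °C in 5% CO2, colonies >0.2 mm were counted, in triplicate per concentration. CE37 (cloning efficiency reduced to 0.37) was read from dose-response curves.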

For experiment [3], the system named is L1210. The experiment is described as follows: Dose required to inhibit the cloning efficiency to a factor of 0.37 after 24-h exposure to the drug in L1210 cell. Type of experiment: functional. The conditions noted are these: Mus musculus, L1210, 24 h. Summed up:
as §1

On to `CC(=O)[O-].Cc1c2cc[n+](C)cc2c(C)c2c1[nH]c1ccc(O)cc12` [ELLIPTINIUM ACETATE], for which, in the experiment with L1210 [1], the EC50 stood at 0.06 µg/mL. The compound further returned a K app with Calf thymus DNA of 1.3e+06 M⁻¹. The same compound had an EC37 in the experiment with L1210 [2] of 0.013 µg/mL.

In the case of `COc1ccc2[nH]c3c(ccc4cccnc43)c2c1`, in the experiment with Calf thymus DNA, the K app came to 100000 M⁻¹.

For `C[n+]1ccc2c(ccc3c4ccccc4[nH]c23)c1.[I-]`, in the experiment with L1210 [1], the EC50 is greater than 1 µg/mL. The K app in the experiment on Calf thymus DNA came out at 20000 M⁻¹. Moreover, in the experiment on L1210 [2], the EC37 is greater than 1 µg/mL.

As to `CC(=O)[O-].Cc1c2cc[n+](C)cc2c(C)c2c1[nH]c1ccccc12`, the EC50 in the experiment on L1210 [1] was 0.544 µg/mL. The K app in the experiment with Calf thymus DNA amounted to 230000 M⁻¹. Besides, in the experiment with L1210 [3], the EC37 was found to be 0.4 µg/mL.

As for `Cc1cc2c3ccccc3[nH]c2c2c[n+](C)ccc12.[I-]`, the EC50 in the experiment on L1210 [1] is greater than 1 µg/mL. This compound showed a K app in the experiment with Calf thymus DNA of 100000 M⁻¹. This compound also yielded an EC37 with L1210 [2] greater than 1 µg/mL.

Consider `Cc1cc2c3cc(O)ccc3[nH]c2c2c[n+](C)ccc12.[I-]`, for which the EC50 in the experiment with L1210 [1] was greater than 1 µg/mL. Also, the K app with Calf thymus DNA is 1e+06 M⁻¹. In the experiment with L1210 [2], this compound yielded an EC37 greater than 1 µg/mL.

For `COc1ccc2[nH]c3c(ccc4c3ccc[n+]4C)c2c1`, the K app with Calf thymus DNA was determined as 60000 M⁻¹.

On to `c1cnc2c(c1)ccc1c3ccccc3[nH]c12`, for which, in the experiment with Calf thymus DNA, the K app came to 100000 M⁻¹.

Compound `COc1ccc2[nH]c3c4c[n+](C)ccc4c(C)cc3c2c1` registered a K app with Calf thymus DNA of 100000 M⁻¹.

On to `COc1ccc2[nH]c3c4cc[n+](C)cc4ccc3c2c1.[I-]`, for which the EC50 in the experiment with L1210 [1] was greater than 1 µg/mL. This compound returned a K app with Calf thymus DNA of 25000 M⁻¹. In the experiment on L1210 [2], the EC37 was greater than 1 µg/mL.

Consider `C[n+]1cccc2c3[nH]c4ccc(O)cc4c3ccc21.[I-]`, for which, in the experiment on L1210 [1], the EC50 is greater than 1 µg/mL. The same compound returned a K app in the experiment on Calf thymus DNA of 100000 M⁻¹. The compound also displayed an EC37 with L1210 [2] greater than 1 µg/mL.

Regarding `C[n+]1cccc2c3[nH]c4ccccc4c3ccc21.[I-]`, in the experiment on L1210 [1], the EC50 is greater than 1 µg/mL. This compound also showed a K app in the experiment with Calf thymus DNA of 10000 M⁻¹. Moreover, the EC37 with L1210 [2] is greater than 1 µg/mL.

Take `C[n+]1ccc2ccc3[nH]c4ccc(O)cc4c3c2c1.[I-]`: the EC50 with L1210 [1] stood at 0.12 µg/mL. The K app in the experiment with Calf thymus DNA is 180000 M⁻¹.

With `COc1ccc2[nH]c3ccc4cc[n+](C)cc4c3c2c1.[I-]`, the EC50 with L1210 [1] was determined as 0.38 µg/mL. Moreover, the K app with Calf thymus DNA stood at 300000 M⁻¹.

In the case of `Cl.Oc1ccc2[nH]c3c(ccc4cccnc43)c2c1`, the EC50 with L1210 [1] is greater than 1 µg/mL. Besides, the K app with Calf thymus DNA was 20000 M⁻¹. The compound further yielded an EC37 in the experiment on L1210 [2] greater than 1 µg/mL.
